In ChEMBL document CHEMBL1155724, “Novel cytotoxic annonaceous acetogenins from Annona muricata” (J Nat Prod, 2001):
Values after ≈ are worked out from the molar mass of the structure shown.

How the values were obtained:
HepG2 = experiment: Cytotoxicity against human HepG2 cells after 12 days by methylene blue colorimetric method; type: functional, cell-based; settings: HepG2, 288 h
Summary of the method: (§1)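 Hep G2 and HBV-transfected Hep G2 (Hep 2,2,15) cells were grown in RPMI 1640 or DMEM with 10% FCS, 100 units/mL penicillin and 100 µg/mL streptomycin, at 37 °C in humidified 5% CO2. Viability was measured by methylene blue staining, read at 592 nm. IC50 is the concentration giving 50% lower absorbance than drug-free controls.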

[1] = Cytotoxicity against human HepG2(2.2.15) cells after 12 days by methylene blue colorimetric method; type: functional, cell-based; settings: HepG2 2.2.15, 288 h; summary of the method: as §1

Row | SMILES | IC50 (HepG2) | IC50 [1]
1 | CCCCCCCCCCCCCC[C@@H](O)[C@H]1CC[C@H]([C@H](O)CC[C@H](O)CCCCCCCC2=C[C@H](C)OC2=O)O1 [LONGIFOLICIN] | 0.000404 µg/mL (≈ 0.000695 µM) | 0.0049 µg/mL (≈ 0.00844 µM)
2 | CCCCCCCCCCCC[C@@H](O)[C@H]1CC[C@@H]([C@@H](O)CCCCC(=O)CCCCCCCC2=C[C@H](C)OC2=O)O1 [COROSSOLONE] | 0.48 µg/mL (≈ 0.829 µM) | 0.284 µg/mL (≈ 0.491 µM)
3 | COc1cccc2c1C(=O)c1c(O)c3c(c(O)c1C2=O)C[C@@](O)(C(=O)CO)C[C@@H]3O[C@H]1C[C@H](N)[C@H](O)[C@H](C)O1 [DOXORUBICIN] |  | 0.45 µg/mL (≈ 0.828 µM)
4 | CCCCC(O)C(O)C/C=C\CC[C@H](O)[C@@H]1CC[C@@H](CCCCCCCCCCCC[C@@H](O)CC2=C[C@H](C)OC2=O)O1 (stereo partly specified) [MURICIN F] | 0.0428 µg/mL (≈ 0.0719 µM) | 0.00386 µg/mL (≈ 0.00649 µM)
5 | CCCCCCCC(O)C(O)CC[C@H](O)[C@@H]1CC[C@@H](CCCCCCCCCC[C@@H](O)CC2=C[C@H](C)OC2=O)O1 (stereo partly specified) [MURICIN D] | 0.00066 µg/mL (≈ 0.00116 µM) | 0.048 µg/mL (≈ 0.0844 µM)
6 | CCCCCCCCCCCCC(O)C(O)CCC(O)C1CCC(CCCCCCC[C@@H](O)CC2=C[C@H](C)OC2=O)O1 (mixture of isomers) [MURICATETROCIN A/B] | 0.0495 µg/mL | 0.00483 µg/mL
7 | CCCCCCCC(O)C(O)CC[C@H](O)[C@@H]1CC[C@H](CCCCCCCCCCCC[C@@H](O)CC2=C[C@H](C)OC2=O)O1 (stereo partly specified) [MURICIN C] |  | 0.00387 µg/mL (≈ 0.00648 µM)
8 | CCCCCC(O)C(O)CCCCCC[C@@H](O)[C@H]1CC[C@H](CCCCCCCCCC[C@@H](O)CC2=C[C@H](C)OC2=O)O1 (stereo partly specified) [MURICIN A] |  | 0.00513 µg/mL (≈ 0.00859 µM)
9 | CCCCCC(O)C(O)CCCCCC[C@H](O)[C@@H]1CC[C@H](CCCCCCCCCC[C@H](O)CC2=C[C@H](C)OC2=O)O1 (stereo partly specified) [MURICIN B] |  | 0.00429 µg/mL (≈ 0.00719 µM)
10 | CCCCCCCCCCCC[C@@H](O)[C@H]1CC[C@H]([C@H](O)CCCC[C@H](O)CCCCCCCC2=C[C@H](C)OC2=O)O1 [COROSSOLINE] | 0.353 µg/mL (≈ 0.608 µM) | 0.234 µg/mL (≈ 0.403 µM)
